RGS7-Gao reg: human RGS7-Galphao interaction regulation | P09471 | actives 0.35% (n = 220,000) | binding response (% of control), % at 10 µM | Multiplexed bead flow cytometry, RGS7-Galphao binding; actives lie on both sides; in the data active = binding response below about 49% or above about 150%; inconclusive = no clear call, values can overlap the other calls; inactive = in between;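 note: fluorescent Galphao held in activated GDP-AlF4 state binding bead-coupled RGS7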
Calb biofilm kill: mixtures killing C. albicans biofilm. actives 0.02% (n = 120,000). inhibition, % at 7.6 µM. C. albicans biofilm persisters + clotrimazole, fluorescence viability; primary screen in compound mixtures of four per well;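 note: compounds exposed to preformed 24 h biofilms for 48 h; 0% = untreated biofilm control and 100% = clotrimazole plus chlorhexidine kill blank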
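Probe or stimulus – Clotrimazole 50 µg/mL co-treatment · System – C. albicans biofilms · Schedule – 24 h biofilm formation, then 48 h compound exposure, 37 °C · Evaluation – percent inhibition of biofilm viability · Technique – 2-h Alamar Blue fluorescence, 535/590 nm excitation/emission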
RGS8-Gao: human RGS8-Galphao interaction regulation. P09471. actives 0.34% (n = 220,000). response (percent of control binding), % at 10 µM. multiplexed bead flow cytometry, RGS8-Galphao binding; actives lie on both sides; in the data active = response below about 60% or above about 140%; inactive = in between;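 note: Galphao activated as the GDP aluminium fluoride complex binding bead-coupled RGS8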
RGS4-Gao reg: modulates binding of RGS4 to human Galphao; P09471; Multiplexed bead flow cytometry; actives lie on both sides; binding response (% of control), % at 10 µM; actives 0.33% (n = 220,000); AID 1415; in the data active = binding response below about 49% or above about 150%; inactive = in between;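 note: fluorescent Galphao activated with aluminum fluoride binding bead-coupled RGS4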
RGS16-Gao HTS: modulates binding between human RGS16 and Galphao; O15492+P09471; bead-based flow cytometry RGS16-Galphao binding, fluorescence; actives lie on both sides; binding response (% of control), % at 10 µM; actives 0.38% (n = 220,000); AID 1441;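 note: Galphao activated by GDP with aluminum fluoride before binding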
RGS-Gao: RGS4-Galphao interaction regulator (human); multiplexed bead flow cytometry, RGS–Galpha-o binding; AID 1504; shares compounds with RGS16-Gao HTS; RGS4–Galpha-o binding response, % at 10 µM; actives 99% (n = 1,600);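 note: fluorescently labeled Galpha-o bound to GDP with aluminium fluoride binding biotinylated RGS beads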
Biotin-avidin: biotin-avidin bead binding disruption counter-screen; AID 1783; inhibition, % at 10 µM; 1,700 tested, under 10 active; streptavidin beads, fluorescein-biotin binding, flow cytometry; shares compounds with RGS16-Gao HTS;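 active = inhibition above 50%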;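 note: median green fluorescence of gated singlet beads compared with DMSO control wells; 0% = DMSO wells and 100% = complete loss of bead fluorescence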
RGS8-Gao confirm: RGS8-Galphao interaction regulation, single point confirmation | shares compounds with RGS16-Gao HTS | bead-based flow cytometry RGS8-Galphao binding, fluorescence; actives lie on both sides | binding response (% of control), % at 10 µM | actives 3% (n = 1,700); in the data active = binding response below about 72% or above about 130%; inactive = in between;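 note: Galphao activated as GDP AlF4 complex before binding bead RGS8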
RGS7-Gao single: confirmation of regulators of human RGS7-Galphao interaction; shares compounds with RGS16-Gao HTS; bead-based flow cytometry RGS7-Galphao binding; actives lie on both sides; response (percent of control binding), % at 10 µM; actives 7.8% (n = 1,700); AID 1837; in the data active = response below about 75% or above about 130%; inactive = in between;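 note: fluorescent Galphao activated with GDP and aluminum fluoride binding bead-coupled RGS7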
RGS16-Gao single: RGS16-Galphao interaction regulation, single point confirmation; response (% of control binding), % at 10 µM; AID 1838; shares compounds with RGS16-Gao HTS; actives 4% (n = 1,700); bead-based flow cytometry, RGS16-Galphao binding; actives lie on both sides; in the data active = response below about 74% or above about 130%; inactive = in between;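 note: Galphao activated as the GDP aluminium fluoride complex binding bead-coupled RGS16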
RGS4-Gao confirm: RGS4-Galphao interaction regulation, single point confirmation | shares compounds with RGS16-Gao HTS | RGS4-Galphao binding, multiplexed bead flow cytometry; actives lie on both sides | binding response (% of control), % at 10 µM | actives 4% (n = 1,700); in the data active = binding response below about 74% or above about 130%; inactive = in between
RGS19-Gao conf: RGS19-Galphao interaction regulation, single point confirmation | bead-based flow cytometry RGS19-Galphao binding; actives lie on both sides | actives 5% (n = 1,700) | shares compounds with RGS16-Gao HTS | response (percent of control binding), % at 10 µM | AID 1841; in the data active = response below about 50% or above about 160%; inactive = in between;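 note: 100% = no compound control and 0% = blank background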
Target sequence (P09471 whole entry, looked up): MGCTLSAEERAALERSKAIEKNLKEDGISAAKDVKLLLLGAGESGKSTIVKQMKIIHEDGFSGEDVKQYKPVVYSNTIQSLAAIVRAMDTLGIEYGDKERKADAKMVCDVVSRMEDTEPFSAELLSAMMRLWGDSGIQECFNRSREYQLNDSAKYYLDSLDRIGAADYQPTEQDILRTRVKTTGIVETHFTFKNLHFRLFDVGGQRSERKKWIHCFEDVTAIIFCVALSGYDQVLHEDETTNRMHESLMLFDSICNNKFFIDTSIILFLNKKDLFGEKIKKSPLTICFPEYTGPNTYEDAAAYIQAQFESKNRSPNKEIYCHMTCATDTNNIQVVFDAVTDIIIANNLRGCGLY
Target sequence (P49795 whole entry, looked up): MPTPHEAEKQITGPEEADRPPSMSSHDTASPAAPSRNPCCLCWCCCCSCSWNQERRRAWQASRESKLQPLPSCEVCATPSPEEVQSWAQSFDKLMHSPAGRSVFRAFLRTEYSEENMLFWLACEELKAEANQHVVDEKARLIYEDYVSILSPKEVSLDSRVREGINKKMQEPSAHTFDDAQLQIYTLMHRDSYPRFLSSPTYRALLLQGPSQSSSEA
Active calls of the source: *; i = inactive; ? = inconclusive; · = not tested or not shown; [ ] = another dose, or the depositor's remark. This is a sample that favours compounds with a hit; in the whole collection about 0.74% have one here. Unless noted, the rule behind the calls is not given here.

SMILES	RGS7-Gao reg	Calb biofilm kill	RGS8-Gao	RGS4-Gao reg	RGS16-Gao HTS	RGS-Gao	Biotin-avidin	RGS8-Gao confirm	RGS7-Gao single	RGS16-Gao single	RGS4-Gao confirm	RGS19-Gao conf
CCN1CC(CN(C)Cc2nc(-c3ccc(C(F)(F)F)cc3)oc2C)CC1=O (stereo not drawn)	100	3	105	100	103	·	·	·	·	·	·	·
CCN1CCN(C(=O)C2CCC(CNS(=O)(=O)c3ccccc3)CC2)CC1 (stereo not drawn)	·	·	·	·	·	·	4	102	105	108	108	103
C=CCn1c(C(CCC(C)C)CC(C)(C)O)n[nH]c1=S (stereo not drawn)	111	·	103	102	94	·	·	·	·	·	·	·
CCOc1ccc(C2C([N+](=O)[O-])=C(C)N(C)C(=O)N2C)cc1OC (stereo not drawn)	104	-7	104	107	113	·	·	·	·	·	·	·
O=C(c1cnsn1)N1CCN(c2ccccc2)CC1	248*[activator]	·	81	118	102	118*	0	102	100	99	99	94
C=CCNC(=S)NCc1cccnc1	112	-7	128	112	276*[activator]	112*	1	102	102	104	104	91
Cc1oc2ccc(O)c(CN(C)C)c2c1C(=O)c1ccccc1	122	18	153*[activator]	123	275	123*	1	100	100	98	97	108
COc1ccc(Cn2c(=O)n(Cc3ccco3)c(=N)c3c4c(sc32)COC(C)(C)C4)cc1	175*[activator]	·	101	115	117	115*	2	102	100	104	102	97
O=C(c1cccnc1Nc1ccc2c(c1)CCC2)N1CCOCC1	-1.2*	·	8.5*	-3.1*	-1.9*	·	-2	101	96	102	101	101
c1ccc(-c2nc3ccccc3[nH]2)nc1	158*[activator]	14	154*[activator]	170*[activator]	167	·	0	99	102	99	99	110
Cc1cc(=O)oc2cc(Oc3ncccc3[N+](=O)[O-])ccc12	88	11	98	94	98	·	·	·	·	·	·	·
COc1ccccc1/C=C\C=N\n1c(-c2ccc(Cl)cc2)n[nH]c1=S	93	14	58*	88	7.8*	88*	-2	92	75*	82	82	51
Cc1ccc(NC(=O)CCCSc2ccccc2)cc1S(=O)(=O)N1CCOCC1	149	1	101	110	113	·	·	·	·	·	·	·
CCOc1ccc2nc(NC(=O)C(NS(=O)(=O)c3cccc4nsnc34)C(C)C)sc2c1 (stereo not drawn)	137	·	131	153*[activator]	118	·	0	101	105	103	103	105
COc1ccc(C(=O)Cc2ccc(OC)c(OC)c2)cc1	·	·	·	·	·	·	-1	101	99	104	101	107
CCOC(=S)NC(=O)c1sc2ccccc2c1Cl	103	·	105	103	112	·	·	·	·	·	·	·
CCNC(=O)NC(=O)CSc1ccc(NC(C)=O)cc1	54	·	73	47*	58	·	0	110	113	114	108	121
Cc1cc(C)c2c(N)c(C(=O)NC3CCCC3)sc2n1	147	5	142*[activator]	113	131	113*	0	97	73*	87	87	70
CC(CCc1ccccc1)NC(=O)CN1CCN(c2ccccc2)CC1 (stereo not drawn)	104	-2	103	100	109	·	·	·	·	·	·	·

Assay outcomes from PubChem BioAssay.
